Results reported in ChEMBL document CHEMBL1142164, “Activities of naphthylisoquinoline alkaloids and synthetic analogs against Leishmania major” (Antimicrob Agents Chemother, 2007).

What was measured:
[1] = Cytotoxicity index, IC50 for J774.1 macrophages over IC50 for Leishmania major promastigotes; settings: mouse; for selectivity ratio: J774.1 macrophages, read-out: Ratio IC50
In short: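 Index is J774.1 IC50 divided by promastigote IC50, with both assays run in parallel. Promastigotes were incubated 24 h at 26°C with rising concentrations, and J774.1 cells 24 h at 37°C. Alamar Blue was then added. OD at 540/630 nm was read, and IC50 was interpolated linearly from the 48 h readings, with drug-free wells set as 100% growth.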

Leishmania major = assay: Cytotoxicity against cloned virulent Leishmania major promastigotes MHOM/IL/81/FE/BN1 after 48 hrs; assay type: organism-based
In short: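 L. major promastigotes grown on blood agar at 26°C, 5% CO2, then washed in PBS and suspended at 1 × 10^8 cells/ml in complete Click RPMI 1640 (10% FCS, glutamine, HEPES pH 7.2, antibiotics, 2-mercaptoethanol), no phenol red. Exposed to increasing compound concentrations 24 h at 26°C, then Alamar Blue added. OD read 540/630 nm; 48 h OD versus untreated (100% growth) gave IC50 by linear interpolation. Duplicate wells, ≥2 experiments; DMSO ≤1% final.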

Mus musculus [2] = species on record: Mus musculus; assay: Cytotoxicity against J774.1 macrophages after 48 hrs; settings: J774.1, 48 h
In short: (§1)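 J774.1 cells, BALB/c peritoneal exudate cells (erythrocytes lysed in 10 mM NH4Cl), or BMDC (day-10 nonadherent cells from GM-CSF 200 U/ml cultures) were plated at 2 × 10^6 cells/ml in complete RPMI without phenol red. Cells were exposed to increasing concentrations for 24 h at 37°C in 5% CO2, then Alamar Blue was added. IC50 was taken by linear interpolation from the 48 h OD. Duplicate wells, at least two experiments.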

Mus musculus [3] = species on record: Mus musculus; assay: Cytotoxicity against BALB/c mouse peritoneal macrophages by Alamar blue method; assay type: functional; in short: as §1
[4] = Cytotoxicity against BALB/c mouse bone-marrow derived dendritic cells by Alamar blue method; assay type: cell-based; settings: Dendritic cell; in short: as §1
NIH3T3 = assay: Cytotoxicity against mouse embryo NIH3T3 cells by Alamar blue method; assay type: cell-based
In short: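 NIH 3T3 fibroblasts were grown on gelatin and suspended at 2 × 10^6 cells/ml in DMEM. They were exposed to rising compound concentrations for 24 h at 37°C in 5% CO2, then Alamar Blue was added. IC50 was derived by linear interpolation of the 48 h OD. Duplicate wells per concentration; at least two experiments.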

COc1c2c(cc(O)c1-c1c(C)cc3cccc(OC)c3c1O)C[C@H](C)N=C2C [ANCISTROHEYNINE B]
selectivity ratio [1]: < 1
IC50 (Leishmania major): 33 µM
IC50 (Mus musculus [2]): 29.9 µM

COc1cc(OC)c2c(C)[n+](-c3ccccc3)c(C)cc2c1.[O-][Cl+3]([O-])([O-])[O-]
selectivity ratio [1]: 1.47
IC50 (Leishmania major): 26.6 µM
IC50 (Mus musculus [2]): 39.2 µM

COc1cc(CO)c(-c2ccc3c(c2O)[C@@H](C)N[C@H](C)C3)c2cccc(O)c12 [DIONCOPELTINE A]
IC50 (Leishmania major): > 100 µM
IC50 (Mus musculus [2]): > 100 µM

COc1cc2c(c(OC)c1)C(C)=[N+](c1ccc(OC)c3c(OC)cc(C)cc13)[C@@H](C)C2 [ANCISANCISTROCLADINIUM A]
selectivity ratio [1]: 6.48
IC50 (Mus musculus [3]): 41.7 µM
IC50 (Leishmania major): 4.9 µM
IC50 (Mus musculus [2]): 31.8 µM
IC50 [4]: 36 µM

COc1cc(OC)c2c(C)[n+](-c3ccccc3)c(C)cc2c1.[Cl-]
Ratio IC50 [1]: < 1
IC50 (Leishmania major): 47 µM
IC50 (Mus musculus [2]): 43.7 µM

COc1cc(C)c(-c2ccc(O)c3c2C[C@@H](C)N[C@@H]3C)c2cccc(O)c12 [DIONCOPHYLLINE C]
selectivity ratio [1]: < 1
IC50 (Leishmania major): 36.5 µM
IC50 (Mus musculus [2]): 32.8 µM

COc1cccc2c(-c3ccc4c(c3O)[C@@H](C)N[C@H](C)C4)c(C)cc(OC)c12 [DIONCOPHYLLINE A]
IC50 (Leishmania major): 47 µM

COc1cc2c(c(OC)c1)C(C)=[N+](c1ccc3cc(C)cc(OC)c3c1O)[C@@H](C)C2 [ANCISTROCLADINIUM B]
selectivity ratio [1]: 9.04
IC50 (Mus musculus [3]): 16.9 µM
IC50 (Leishmania major): 1.24 µM
IC50 (Mus musculus [2]): 11.2 µM
IC50 (NIH3T3): 10.6 µM
IC50 [4]: 20.1 µM

COc1cc(C)c(-c2ccc3cc(C)nc(C)c3c2O)c2cccc(O)c12 [ENT-DIONCOPHYLLEINE A]
IC50 (Leishmania major): 32.3 µM

COc1cc(OC)c(-c2ccc(OC)c3c(OC)cc(C)cc23)c2c1C(C)=N[C@@H](C)C2 [ANCISTROEALAINE A]
IC50 (Leishmania major): > 100 µM
IC50 (Mus musculus [2]): > 100 µM

COc1cc(OC)c2c(C)[n+](-c3cccc4ccccc34)c(C)cc2c1.[O-][Cl+3]([O-])([O-])[O-]
selectivity ratio [1]: 3.48
IC50 (Mus musculus [3]): 15.5 µM
IC50 (Leishmania major): 2.91 µM
IC50 (Mus musculus [2]): 10.2 µM
IC50 (NIH3T3): 15 µM
IC50 [4]: 27.4 µM

COc1cc2c(c(OC)c1-c1c(C)cc3cccc(OC)c3c1O)C(C)=N[C@@H](C)C2 [ANCISTROCLADIDINE]
IC50 (Leishmania major): > 100 µM
IC50 (Mus musculus [2]): > 100 µM

COc1ccc(-c2ccc3cc(C)nc(C)c3c2O)c2cc(C)cc(OC)c12 [DIONCOPHYLLEINE D]
IC50 (Leishmania major): > 100 µM
IC50 (Mus musculus [2]): > 100 µM
